Source: paper PMC5453637 (Translational research : the journal of laboratory and …, 2016)
“And” between values parts separate entries of the source, which are not always exact repeats. Equal entries are not always repeated. One block for each molecule: values may come before it.

Experiments:
human wild-type CFTR [1] = molecular target: T1, human wild-type CFTR (Homo sapiens, UniProt P13569); experiment: Plate reader assay of CFTR activity; type: cell-based; settings: read-out: EC50 CFTR activation; as stated in abstract
Outline: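 FRT cells co-expressing human wild-type CFTR and YFP-H148Q were plated at 20,000 cells/well and used 24–48 h later. After 3 PBS washes, cells were incubated 10 min with test compound plus 125 nM forskolin. Fluorescence was recorded 2 s at baseline, then 12 s after adding PBS with 137 mM Cl⁻ replaced by I⁻. Initial iodide influx rate came from exponential regression. EC50 was taken from full concentration-dependence data, n=3.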

human wild-type CFTR [2] = molecular target: T1, human wild-type CFTR; experiment: Whole-cell patch-clamp in FRT cells; type: cell-based
human wild-type CFTR [3] = molecular target: T1, human wild-type CFTR; experiment: Inside-out patch-clamp; type: biochemical; settings: 1 μM, after submaximal ATP and catalytic subunit of protein kinase A
Outline: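 Inside-out macro-patches were taken from FRT cells stably expressing human wild-type CFTR using large pipette tips (3–5 MΩ). Pipette: 150 mM NMDG-Cl, 3 CaCl2, 2 MgCl2, 10 Na-HEPES, pH 7.3. Test compound (1 μM) followed. Steps of 600 ms ran −100 to +100 mV in 20 mV increments from −60 mV holding, 4 s apart; filtered 1 kHz, sampled 5 kHz. Three experiment sets.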

cellular cAMP [4] = experiment: cAMP immunoassay in FRT cells; type: cell-based, rat; settings: 10 μM, 10 min, alone or with 90 nM forskolin
Outline: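 FRT cells in 12-well plates received vehicle, 10 μM test compound with or without 90 nM forskolin, or 20 μM forskolin alone, for 10 min at 37°C. Cells were lysed by freeze-thaw and centrifuged (600g, 10 min, 4°C). cAMP was measured by immunoassay.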

cellular cGMP = experiment: cGMP immunoassay in FRT cells; type: cell-based, rat; settings: 10 μM, 10 min
Outline: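 FRT cells received 10 μM test compound or vehicle for 10 min at 37°C. They were lysed by freeze-thaw and cleared by centrifugation (600g, 10 min, 4°C). cGMP was measured by immunoassay.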

cytoplasmic Ca^2+ = experiment: Cytoplasmic calcium measurement; type: cell-based, rat; settings: 10 μM, 2 min, added alone
Outline: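 FRT cells were loaded with Fluo-4 NW 48 h after plating. They were pretreated 2 min with 10 μM test compound or vehicle, then given 100 μM ATP as calcium agonist. Cytoplasmic Ca2+ was read as Fluo-4 fluorescence (ex/em 494/516 nm) in a plate reader with syringe pumps.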

[5] = Stability in simulated gastric fluid; type: physicochemical; settings: 10 μM, pH 2, 37°C, 3 hour
Outline: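 Test compound (10 μM) was incubated 0 or 3 h at 37°C in simulated gastric fluid (NaCl, 0.7% HCl, pH 2). Remaining compound was measured by LC/MS chromatography. n=3.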

[6] = In vitro metabolic stability in human liver microsomes; type: in vitro ADME; settings: 1 mM NADPH, 37°C
Outline: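 Test compound was incubated at 37°C for specified times with human liver microsomes (1 mg protein/mL) in 100 mM potassium phosphate with 1 mM NADPH. Samples were chilled on ice and extracted with ice-cold ethyl acetate. Supernatant was dried, redissolved in acetonitrile:water 3:1 and quantified by LC/MS: 5–95% acetonitrile gradient over 16 min, 0.2 mL/min, ESI(+), m/z 100–1500.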

[7] = tested on: scopolamine-induced constipation; experiment: Scopolamine-induced mouse model of acute constipation; type: in vivo, mice
Outline: (§1)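 Female CD1 mice, 8–10 weeks, were made constipated with loperamide 0.3 mg/kg ip or scopolamine 0.5 mg/kg ip. Test compound 10 mg/kg (saline with 5% DMSO and 10% Kolliphor HS 15) or vehicle was given ip or orally, 1 h before or 1 h after the inducer. Mice sat in metabolic cages with food and water. Stool was collected 3 h for weight, pellet number and water content (dried 80°C, 24 h). n=4 mice/group.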

[8] = tested on: loperamide-induced constipation; experiment: Loperamide-induced mouse model of constipation; type: in vivo, mice
Outline: as §1

C3H/HeJ mice = experiment: Genetic mouse model of chronic constipation; type: in vivo
C3H/HeOuJ mice = experiment: Wild-type control mice; type: in vivo; settings: 10 mg/kg
Outline: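 Female C3H/HeJ (Tlr4 mutant, chronically constipated) and background C3H/HeOuJ mice, 8–11 weeks, were studied as paired animals. They received test compound 10 mg/kg orally in saline with 5% DMSO and 10% Kolliphor HS 15, or vehicle, at zero time, then went into metabolic cages. Stool was collected 4 h for weight, pellet count and water content ([wet − dry]/wet after drying 80°C, 24 h). n=10 mice/group.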

[9] = tested on: enteroids generated from normal human duodenum and jejunum; experiment: Swelling measurements in human enteroids; type: cell-based
Outline: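 Enteroids came from adult duodenal/jejunal endoscopic biopsies, grown on coverglass dishes. Medium was replaced with Advanced DMEM/F12 and cytoplasm labelled with calcein green-AM, 1 h at 37°C. Forskolin was added, […], and/or test compound at 5 μM; test compound went in 10 min before forskolin when combined. Confocal images were taken every 10 min at 37°C, 5% CO2. Result was percent increase in enteroid area over initial area, e.g. at 40 min.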

cellular cAMP [10] = settings: cited from earlier work
[11] = tested on: loperamide-induced constipation; settings: cited from earlier work
[12] = cited from earlier work
[13] = mice, rapid hepatic metabolism; cited from earlier work
CFTR-deficient mice = settings: cited from earlier work

T1 sequence (P13569 whole entry): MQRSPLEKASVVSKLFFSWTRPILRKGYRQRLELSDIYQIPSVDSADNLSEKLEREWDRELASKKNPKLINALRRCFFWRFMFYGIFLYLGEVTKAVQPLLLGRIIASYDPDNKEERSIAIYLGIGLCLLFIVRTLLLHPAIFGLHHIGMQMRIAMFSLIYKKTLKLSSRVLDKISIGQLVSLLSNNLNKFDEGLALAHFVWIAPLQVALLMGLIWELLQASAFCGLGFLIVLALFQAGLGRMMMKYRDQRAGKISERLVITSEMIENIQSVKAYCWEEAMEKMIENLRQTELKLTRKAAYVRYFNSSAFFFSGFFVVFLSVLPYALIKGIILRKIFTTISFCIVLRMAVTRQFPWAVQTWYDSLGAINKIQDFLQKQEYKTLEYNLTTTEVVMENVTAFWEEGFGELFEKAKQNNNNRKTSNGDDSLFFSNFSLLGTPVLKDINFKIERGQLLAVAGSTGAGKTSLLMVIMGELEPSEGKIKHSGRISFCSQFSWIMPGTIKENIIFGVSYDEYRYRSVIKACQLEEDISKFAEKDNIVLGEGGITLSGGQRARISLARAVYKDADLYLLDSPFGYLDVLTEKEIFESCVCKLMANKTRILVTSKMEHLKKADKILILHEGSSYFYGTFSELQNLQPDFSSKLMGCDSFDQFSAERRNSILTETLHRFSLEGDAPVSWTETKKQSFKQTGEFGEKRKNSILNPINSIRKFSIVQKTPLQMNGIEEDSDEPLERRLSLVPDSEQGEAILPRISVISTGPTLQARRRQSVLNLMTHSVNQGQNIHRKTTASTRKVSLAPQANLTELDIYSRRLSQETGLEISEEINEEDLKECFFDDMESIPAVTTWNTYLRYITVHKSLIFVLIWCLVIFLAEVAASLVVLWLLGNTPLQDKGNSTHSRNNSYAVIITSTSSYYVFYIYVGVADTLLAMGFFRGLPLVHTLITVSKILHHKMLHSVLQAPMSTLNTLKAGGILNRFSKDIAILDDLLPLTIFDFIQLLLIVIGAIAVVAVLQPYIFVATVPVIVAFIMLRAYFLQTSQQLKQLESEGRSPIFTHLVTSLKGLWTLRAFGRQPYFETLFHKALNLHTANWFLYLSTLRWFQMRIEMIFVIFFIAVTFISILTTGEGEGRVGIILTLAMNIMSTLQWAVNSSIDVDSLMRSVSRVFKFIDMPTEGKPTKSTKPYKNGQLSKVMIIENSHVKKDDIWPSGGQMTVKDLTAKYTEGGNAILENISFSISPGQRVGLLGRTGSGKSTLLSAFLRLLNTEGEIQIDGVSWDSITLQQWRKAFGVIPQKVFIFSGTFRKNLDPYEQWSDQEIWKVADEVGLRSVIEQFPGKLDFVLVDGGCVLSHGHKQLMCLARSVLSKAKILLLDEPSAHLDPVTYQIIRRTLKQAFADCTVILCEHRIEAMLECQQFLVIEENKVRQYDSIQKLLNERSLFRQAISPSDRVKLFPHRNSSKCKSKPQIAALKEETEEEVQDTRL

Molecule: Nc1ccc([N+](=O)[O-])cc1-c1nc2ccccc2n(Cc2ccccc2)c1=O [CFTRact-J027]
EC50 (human wild-type CFTR [1]): ~200 nM
Increase of CFTR activity (whole-cell current) (human wild-type CFTR [2]; 1 μM extracellular, after 150 nM forskolin (~25% maximal stimulation)): more than 4 fold
CFTR activity in inside-out patch (human wild-type CFTR [3]): strongly increased CFTR activity
Cellular cAMP (cellular cAMP [4]): did not elevate cellular cAMP
Cellular cGMP (cellular cGMP): did not elevate cellular cGMP
Cytoplasmic Ca^2+ (cytoplasmic Ca^2+): nor did it elevate cytoplasmic Ca^2+
Stability in simulated gastric fluid [5]: no compound degradation
Elimination half-life in human hepatic microsomes ([6]; 1 mg protein/mL, CFTRact-J027 as printed): ~ 35 min and 35 min
Compound remaining at 60 minutes ([6]; human hepatic microsomes): 34%
Efficacy on stool parameters, given after development of constipation ([7]; 10 mg/kg ip, 1 hour after scopolamine): effective
Efficacy on stool parameters, given orally after development of constipation ([7]; 10 mg/kg po, 1 hour after scopolamine): not effective
Stool parameters (3-hour stool weight, pellet number, water content) ([7]; 10 mg/kg po, 1 hour before scopolamine 0.5 mg/kg ip): normalization of stool parameters
Duration of effect ([7]; in mice): 3 to 4 h
Efficacy on stool parameters, given after development of constipation ([8]; 10 mg/kg ip, 1 hour after loperamide 0.3 mg/kg ip): effective
Efficacy on stool parameters, given orally after development of constipation ([8]; 10 mg/kg po, 1 hour after loperamide): not effective
Whole-gut transit time (C3H/HeJ mice; 10 mg/kg ip): normalized
4-hour stool weight, pellet number, and water content (C3H/HeJ mice; 10 mg/kg oral): to the level of wild-type controls
Stool parameters or whole-gut transit time in wild-type control mice (C3H/HeOuJ mice): did not affect
Enteroid size, compound alone ([9]; 5 μM, 40 minutes, human jejunal enteroids, no forskolin): Little or no change
Enteroid swelling response to low forskolin after pretreatment ([9]; 0.1 or 0.2 μM forskolin, pretreatment 10 minutes with CFTRact-J027, duodenum and jejunum): increased
Swelling response relative to maximal (5 μM) forskolin ([9]; human enteroids): approximately 50%
Cellular cAMP concentration (prior data) (cellular cAMP [10]): does not elevate cellular cAMP concentration
Stool output, stool water content, and intestinal transit ([11]; acute constipation produced by loperamide): normalized
ED50 orally administered, loperamide model ([11]; oral, mice): 0.5 mg/kg
Blood counts, serum chemistries, and lung water content ([12]; chronic oral high-dose, mice): no effect
Toxicity [12]: showed no toxicity
Systemic exposure following oral administration [13]: minimal systemic exposure
Effect in CFTR-deficient mice (CFTR-deficient mice): no effect

Molecule: C=C[C@@]1(C)CC(=O)[C@]2(O)[C@@]3(C)[C@@H](O)CCC(C)(C)[C@@H]3[C@H](O)[C@H](OC(C)=O)[C@@]2(C)O1 [forskolin, reference compound]
Enteroid area, forskolin alone ([9]; 0.3 μM forskolin, 40 minutes, human jejunal enteroids): small increase in area

Block of currents activated by forskolin and CFTRact-J027 (human wild-type CFTR [2]; 10 μM): blocked
Molecule: CFTRinh-172 [reference compound]
